From ChEMBL document CHEMBL3046803, “Synthesis and insecticidal activities of novel anthranilic diamides containing acylthiourea and acylurea” (2012)
Activity calls are given as the source filed them. The rule behind the calls is not given here.

Key:
Mythimna separata [1] = test: Insecticidal activity against Mythimna separata (Oriental armyworm) fourth-instar larvae infected Zea mays leaves assessed as larvicidal activity at 5 mg/L measured 2 days post dose; assay type: functional
Outline: (§1)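 Foliar application test: individual corn (Tangyu 10) leaves were placed on moistened filter paper in Petri dishes.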

[2] = target: Voltage-dependent L-type calcium channel, putative (Pediculus humanus subsp. corporis) (UniProt E0VY79); test: Inhibition of voltage-dependent L-type calcium channel in Spodoptera exigua neurons assessed as increase in intracellular calcium level at 1000 mg/L measured 10 min post dose by calcium-imaging technique; assay type: cell-based
Outline: (§2)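 S. exigua neurons were rinsed in physiological saline (pH 6.9). They were dye-loaded in the dark at 28 °C, either with 10 μM fluo-3-AM for 45 min in standard saline or with 5 μM fluo-5N for 5 h in EGTA Ca-free saline, then rinsed twice. [Ca²⁺]i was imaged on an inverted fluorescence microscope (40× oil, 488/530 nm) over 10 min. F/F₀ is relative to resting baseline; ≥6 repeats; mean ± SD.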

[3] = target: Ryanodien receptor (Spodoptera exigua) (UniProt H9CNL0); test: Inhibition of Ryanodine receptor in Spodoptera exigua neurons assessed as reduction in intracellular calcium level at 1000 mg/L pre-treated with 10 mg/ml heparin and 1 uM thapsigargin by calcium-imaging technique; assay type: cell-based
Outline: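 Primary cultured S. exigua neurons were rinsed in saline, then loaded in the dark at 28 °C with 5 μM fluo-5N for 5 h in Ca-free saline (150 mM NaCl, 4 mM KCl, 2 mM MgCl₂, 2 mM EGTA, 10 mM HEPES, pH 6.9). They were treated with 10 mg/mL heparin for 20 min, then 1 μM thapsigargin for 10 min. Fluorescence was imaged (40× oil, 488/530 nm) and expressed as F/F₀.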

[4] = target: Voltage-dependent L-type calcium channel, putative (Pediculus humanus subsp. corporis) (UniProt E0VY79); test: Inhibition of voltage-dependent L-type calcium channel in Spodoptera exigua neurons assessed as peak intracellular calcium level at 1000 mg/L measured 10 min post dose by calcium-imaging technique relative to initial untreated control; assay type: cell-based; design: scale not given: the % may be the effect or the level left; outline: as §2
[5] = target: Voltage-dependent L-type calcium channel, putative (Pediculus humanus subsp. corporis) (UniProt E0VY79); test: Inhibition of voltage-dependent L-type calcium channel in Spodoptera exigua neurons assessed as peak calcium current at 0.1 mM measured 1 min post dose by electrophysiology method (reference value: 104.47 +/- 2.33%); design: scale not given: the % may be the effect or the level left
[6] = target: Voltage-dependent L-type calcium channel, putative (Pediculus humanus subsp. corporis) (UniProt E0VY79); test: Inhibition of voltage-dependent L-type calcium channel in Spodoptera exigua neurons assessed as peak calcium current at 0.1 mM measured 5 min post dose by electrophysiology method (reference value: 98.06 +/- 1.01%); design: scale not given: the % may be the effect or the level left
[7] = target: Voltage-dependent L-type calcium channel, putative (Pediculus humanus subsp. corporis) (UniProt E0VY79); test: Inhibition of voltage-dependent L-type calcium channel in Spodoptera exigua neurons assessed as peak calcium current at 0.001 mM measured 8 min post dose by electrophysiology method (reference value: 90.85 +/- 0.65%); design: scale not given: the % may be the effect or the level left
[8] = target: Voltage-dependent L-type calcium channel, putative (Pediculus humanus subsp. corporis) (UniProt E0VY79); test: Inhibition of voltage-dependent L-type calcium channel in Spodoptera exigua neurons assessed as peak calcium current at 0.001 mM measured 5 min post dose by electrophysiology method (reference value: 98.06 +/- 1.01%); design: scale not given: the % may be the effect or the level left
[9] = target: Voltage-dependent L-type calcium channel, putative (Pediculus humanus subsp. corporis) (UniProt E0VY79); test: Inhibition of voltage-dependent L-type calcium channel in Spodoptera exigua neurons assessed as peak calcium current at 0.1 mM measured 8 min post dose by electrophysiology method (reference value: 90.85 +/- 0.65%); design: scale not given: the % may be the effect or the level left
Mythimna separata [10] = test: Insecticidal activity against Mythimna separata (Oriental armyworm) fourth-instar larvae infected Zea mays leaves assessed as larvicidal activity at 50 mg/L measured 2 days post dose; assay type: functional; outline: as §1
[11] = target: Voltage-dependent L-type calcium channel, putative (Pediculus humanus subsp. corporis) (UniProt E0VY79); test: Inhibition of voltage-dependent L-type calcium channel in Spodoptera exigua neurons assessed as change in […] calcium level at 1000 mg/L measured 10 min post dose by calcium-imaging technique; outline: as §2
Mythimna separata [12] = test: Insecticidal activity against Mythimna separata (Oriental armyworm) fourth-instar larvae infected Zea mays leaves assessed as larvicidal activity at 100 mg/L measured 2 days post dose; assay type: functional; outline: as §1
[13] = target: Voltage-dependent L-type calcium channel, putative (Pediculus humanus subsp. corporis) (UniProt E0VY79); test: Inhibition of voltage-dependent L-type calcium channel in Spodoptera exigua neurons assessed as peak calcium current at 0.1 mM measured 4 min post dose by electrophysiology method (reference value: 99.66 +/- 1.64%); design: scale not given: the % may be the effect or the level left
[14] = target: Voltage-dependent L-type calcium channel, putative (Pediculus humanus subsp. corporis) (UniProt E0VY79); test: Inhibition of voltage-dependent L-type calcium channel in Spodoptera exigua neurons assessed as peak calcium current at 0.1 mM measured 2 min post dose by electrophysiology method (reference value: 102.75 +/- 2.45%); design: scale not given: the % may be the effect or the level left
[15] = target: Voltage-dependent L-type calcium channel, putative (Pediculus humanus subsp. corporis) (UniProt E0VY79); test: Inhibition of voltage-dependent L-type calcium channel in Spodoptera exigua neurons assessed as peak calcium current at 0.001 mM measured 3 min post dose by electrophysiology method (reference value: 101.76 +/- 2.7%); design: scale not given: the % may be the effect or the level left
[16] = target: Voltage-dependent L-type calcium channel, putative (Pediculus humanus subsp. corporis) (UniProt E0VY79); test: Inhibition of voltage-dependent L-type calcium channel in Spodoptera exigua neurons assessed as change in peak calcium current at 0.1 mM at -70 mV holding potential measured 1 min post dose by electrophysiology method
[17] = target: Voltage-dependent L-type calcium channel, putative (Pediculus humanus subsp. corporis) (UniProt E0VY79); test: Inhibition of voltage-dependent L-type calcium channel in Spodoptera exigua neurons assessed as peak calcium current at 0.1 mM at -70 mV holding potential measured 5 min post dose by electrophysiology method
[18] = target: Voltage-dependent L-type calcium channel, putative (Pediculus humanus subsp. corporis) (UniProt E0VY79); test: Inhibition of voltage-dependent L-type calcium channel in Spodoptera exigua neurons assessed as peak calcium current at 0.001 mM measured 10 min post dose by electrophysiology method (reference value: 85.44 +/- 1.14%); design: scale not given: the % may be the effect or the level left
[19] = target: Voltage-dependent L-type calcium channel, putative (Pediculus humanus subsp. corporis) (UniProt E0VY79); test: Inhibition of voltage-dependent L-type calcium channel in Spodoptera exigua neurons assessed as peak calcium current at 0.1 mM measured 3 min post dose by electrophysiology method (reference value: 101.76 +/- 2.7%); design: scale not given: the % may be the effect or the level left
Mythimna separata [20] = test: Insecticidal activity against Mythimna separata (Oriental armyworm) fourth-instar larvae infected Zea mays leaves assessed as larvicidal activity at 200 mg/L measured 2 days post dose; assay type: functional; outline: as §1
Culex pipiens pallens = test: Insecticidal activity against Culex pipiens pallens (mosquito) fourth-instar larvae assessed as larvicidal activity at 2 mg/L measured 3 days post dose; assay type: functional
Outline: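 Mosquito larvicidal test: compounds were dissolved in acetone and diluted with distilled water to the test concentrations.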

Mythimna separata [21] = test: Insecticidal activity against Mythimna separata (Oriental armyworm) fourth-instar larvae infected Zea mays leaves assessed as larvicidal activity at 20 mg/L measured 2 days post dose; assay type: functional; outline: as §1
[22] = target: Voltage-dependent L-type calcium channel, putative (Pediculus humanus subsp. corporis) (UniProt E0VY79); test: Inhibition of voltage-dependent L-type calcium channel in Spodoptera exigua neurons assessed as peak calcium current at 0.1 mM measured 10 min post dose by electrophysiology method (reference value: 85.44 +/- 1.14%); design: scale not given: the % may be the effect or the level left
[23] = target: Voltage-dependent L-type calcium channel, putative (Pediculus humanus subsp. corporis) (UniProt E0VY79); test: Inhibition of voltage-dependent L-type calcium channel in Spodoptera exigua neurons assessed as peak calcium current at 0.001 mM measured 4 min post dose by electrophysiology method (reference value: 99.66 +/- 1.64%); design: scale not given: the % may be the effect or the level left
[24] = target: Voltage-dependent L-type calcium channel, putative (Pediculus humanus subsp. corporis) (UniProt E0VY79); test: Inhibition of voltage-dependent L-type calcium channel in Spodoptera exigua neurons assessed as peak calcium current at 0.1 mM at -70 mV holding potential measured 10 min post dose by electrophysiology method
Mythimna separata [25] = test: Insecticidal activity against Mythimna separata (Oriental armyworm) fourth-instar larvae infected Zea mays leaves assessed as larvicidal activity at 10 mg/L measured 2 days post dose; assay type: functional; outline: as §1
[26] = target: Voltage-dependent L-type calcium channel, putative (Pediculus humanus subsp. corporis) (UniProt E0VY79); test: Inhibition of voltage-dependent L-type calcium channel in Spodoptera exigua neurons assessed as change in peak calcium current at 0.001 mM at -70 mV holding potential measured 1 to 10 min post dose by electrophysiology method

Voltage-dependent L-type calcium channel, putative (Pediculus humanus subsp. corporis), sequence (E0VY79 as listed by the source): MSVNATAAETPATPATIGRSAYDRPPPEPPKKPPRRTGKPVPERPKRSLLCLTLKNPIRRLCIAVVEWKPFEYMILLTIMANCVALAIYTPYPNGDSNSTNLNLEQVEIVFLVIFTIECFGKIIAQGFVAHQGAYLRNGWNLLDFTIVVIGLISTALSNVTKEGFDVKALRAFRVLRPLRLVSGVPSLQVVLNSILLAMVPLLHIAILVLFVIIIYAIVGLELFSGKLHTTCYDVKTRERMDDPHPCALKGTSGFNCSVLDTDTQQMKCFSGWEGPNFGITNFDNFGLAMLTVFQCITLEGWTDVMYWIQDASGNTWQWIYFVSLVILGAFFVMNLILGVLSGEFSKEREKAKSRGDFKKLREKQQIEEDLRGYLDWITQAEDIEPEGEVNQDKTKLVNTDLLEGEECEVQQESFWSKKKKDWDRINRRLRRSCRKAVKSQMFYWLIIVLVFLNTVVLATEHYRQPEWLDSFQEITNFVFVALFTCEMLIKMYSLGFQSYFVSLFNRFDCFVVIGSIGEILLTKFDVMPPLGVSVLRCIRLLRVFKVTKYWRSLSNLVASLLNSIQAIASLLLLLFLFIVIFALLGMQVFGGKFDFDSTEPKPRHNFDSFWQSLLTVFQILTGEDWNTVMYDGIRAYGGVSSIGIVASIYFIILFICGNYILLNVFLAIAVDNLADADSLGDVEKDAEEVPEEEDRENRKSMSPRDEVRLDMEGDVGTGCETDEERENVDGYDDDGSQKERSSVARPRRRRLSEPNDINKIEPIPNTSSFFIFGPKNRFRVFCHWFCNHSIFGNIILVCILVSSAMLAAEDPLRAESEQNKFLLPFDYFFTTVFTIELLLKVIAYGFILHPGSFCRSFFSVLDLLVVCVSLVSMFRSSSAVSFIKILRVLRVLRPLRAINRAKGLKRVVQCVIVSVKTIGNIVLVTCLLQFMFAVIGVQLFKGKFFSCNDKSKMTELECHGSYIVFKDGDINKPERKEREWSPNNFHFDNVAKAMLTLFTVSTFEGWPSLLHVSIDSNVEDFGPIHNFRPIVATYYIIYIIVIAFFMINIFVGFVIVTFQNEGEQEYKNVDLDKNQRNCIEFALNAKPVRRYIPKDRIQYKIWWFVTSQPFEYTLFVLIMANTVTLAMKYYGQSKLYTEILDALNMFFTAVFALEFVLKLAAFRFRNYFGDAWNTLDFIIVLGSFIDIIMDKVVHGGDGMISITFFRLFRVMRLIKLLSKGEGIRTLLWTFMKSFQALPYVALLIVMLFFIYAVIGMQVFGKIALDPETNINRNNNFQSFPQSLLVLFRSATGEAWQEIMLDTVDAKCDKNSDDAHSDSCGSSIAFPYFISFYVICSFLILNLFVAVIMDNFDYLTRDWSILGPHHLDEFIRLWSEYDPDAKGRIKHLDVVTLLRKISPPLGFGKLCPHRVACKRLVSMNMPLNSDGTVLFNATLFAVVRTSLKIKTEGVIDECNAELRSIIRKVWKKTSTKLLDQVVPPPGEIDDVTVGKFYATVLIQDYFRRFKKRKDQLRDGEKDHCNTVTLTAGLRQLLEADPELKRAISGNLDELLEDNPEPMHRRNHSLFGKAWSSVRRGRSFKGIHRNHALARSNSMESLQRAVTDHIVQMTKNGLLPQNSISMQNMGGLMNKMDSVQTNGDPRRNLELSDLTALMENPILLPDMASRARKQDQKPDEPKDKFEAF

With Cc1cc(Cl)cc(C(=O)NC(C)C)c1NC(=S)NC(=O)c1cc(Cl)nn1-c1ncccc1Cl the Activity (Mythimna separata [1]) was 40%, the Activity [2] was “Active” and the inhibition [3] was “Active”. The Activity [4] was 117%, the Activity [5] was 91.5% and the Activity [6] was 70.2%. For the same compound, the Activity [7] was 81.2%, the Activity [8] was 84.4% and the Activity [9] was 61%. For the same compound, the Activity (Mythimna separata [10]) was 100%, the inhibition [11] was “inactive” and the Activity (Mythimna separata [12]) was 100%. For the same compound, the Activity [13] was 74.4%, the Activity [14] was 84.1% and the Activity [15] was 95.8%. It also gave an Activity [16] of 10 mV, an Activity [17] of -1.64 nanoampere and an Activity [18] of 74.6%. It also gave an Activity [19] of 80.7%, an Activity (Mythimna separata [20]) of 100% and an Activity (Culex pipiens pallens) of 40%. The Activity (Mythimna separata [21]) was 100%, the Activity [22] was 54.7% and the Activity [23] was 90.1%. The Activity [24] was -1.27 nanoampere, the Activity (Mythimna separata [25]) was 100% and the inhibition [26] was “inactive”.
